Measured values from ChEMBL document CHEMBL3526107, “In vivo-formed versus preformed metabolite kinetics of trans-resveratrol-3-sulfate and trans-resveratrol-3-glucuronide” (Drug Metab Dispos, 2012).

What was measured:
Format in all cases: ADME, organism-based
[1] = Terminal half life in C57BL/6 mouse at 3.5 mg/kg administered intraarterially by LC-MS/MS analysis; set-up: dose 3.5 mg/kg, route intra-arterial; details: in vivo, read-out: beta t1/2
Method in brief: (§1)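 Single 3.5 mg/kg intraarterial bolus in saline via carotid cannula to fasted male C57BL/6 mice; n = 4. Blood (20 µl) is drawn serially over 2.5–600 min and at 24 h. Plasma with ascorbic acid is precipitated with methanol containing acetaminophen IS, then quantified by negative-mode LC-MS/MS. Noncompartmental parameters: trapezoidal AUC, Cl = Dose/AUC0-inf, Vss = Cl×MRT0-inf, t1/2 = 0.693/terminal slope.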

[2] = Cmax in C57BL/6 mouse at 3.5 mg/kg administered intraarterially by LC-MS/MS analysis; set-up: dose 3.5 mg/kg, route intra-arterial; details: in vivo; method in brief: as §1
[3] = Tmax in C57BL/6 mouse at 3.5 mg/kg administered intraarterially by LC-MS/MS analysis; set-up: dose 3.5 mg/kg, route intra-arterial; details: in vivo; method in brief: as §1
[4] = AUC (0 to infinity) in C57BL/6 mouse at 3.5 mg/kg administered intraarterially by LC-MS/MS analysis; set-up: time infinity, dose 3.5 mg/kg, route intra-arterial; details: plasma; method in brief: as §1
[5] = AUC (0 to t) in C57BL/6 mouse at 3.5 mg/kg administered intraarterially by LC-MS/MS analysis; set-up: dose 3.5 mg/kg, route intra-arterial; details: plasma; method in brief: as §1
[6] = Volume of distribution at steady state in C57BL/6 mouse at 3.5 mg/kg administered intraarterially by LC-MS/MS analysis; set-up: dose 3.5 mg/kg, route intra-arterial; details: in vivo, read-out: Vdss; method in brief: as §1
[7] = Clearance in C57BL/6 mouse at 3.5 mg/kg administered intraarterially by LC-MS/MS analysis; set-up: dose 3.5 mg/kg, route intra-arterial; details: in vivo; method in brief: as §1
[8] = Tmax in C57BL/6 mouse at 5 mg/kg administered intraarterially by LC-MS/MS analysis; set-up: dose 5 mg/kg, route intra-arterial; details: in vivo
Method in brief: (§2)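 Carotid-cannulated male C57BL/6 mice, food withheld for the first 10 h, dosed at 5 mg/kg intraarterially in saline; n = 4. Serial plasma samples taken 2.5–600 min are analysed by LC-MS/MS in negative ESI mode after methanol precipitation with acetaminophen as IS. Noncompartmental analysis uses linear trapezoidal AUC, with Cl = Dose/AUC0-inf, Vss = Cl×MRT, and t1/2 = 0.693/k.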

[9] = AUC (0 to infinity) in C57BL/6 mouse at 5 mg/kg administered intraarterially by LC-MS/MS analysis; set-up: time infinity, dose 5 mg/kg, route intra-arterial; details: plasma; method in brief: as §2
[10] = AUC (0 to t) in C57BL/6 mouse at 5 mg/kg administered intraarterially by LC-MS/MS analysis; set-up: dose 5 mg/kg, route intra-arterial; details: plasma; method in brief: as §2
[11] = Volume of distribution at steady state in C57BL/6 mouse at 5 mg/kg administered intraarterially by LC-MS/MS analysis; set-up: dose 5 mg/kg, route intra-arterial; details: in vivo, read-out: Vdss; method in brief: as §2
[12] = Clearance in C57BL/6 mouse at 5 mg/kg administered intraarterially by LC-MS/MS analysis; set-up: dose 5 mg/kg, route intra-arterial; details: in vivo; method in brief: as §2
[13] = Terminal half life in C57BL/6 mouse at 5 mg/kg administered intraarterially by LC-MS/MS analysis; set-up: dose 5 mg/kg, route intra-arterial; details: in vivo, read-out: beta t1/2; method in brief: as §2
[14] = Cmax in C57BL/6 mouse at 5 mg/kg administered intraarterially by LC-MS/MS analysis; set-up: dose 5 mg/kg, route intra-arterial; details: in vivo; method in brief: as §2
[15] = Terminal half life in C57BL/6 mouse at 15 mg/kg administered intraarterially by LC-MS/MS analysis; set-up: dose 15 mg/kg, route intra-arterial; details: in vivo, read-out: beta t1/2
Method in brief: (§3)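 Male C57BL/6 mice (20–25 g), fasted for the first 10 h of sampling. Single 15 mg/kg bolus in 20% 2-hydroxypropyl-β-cyclodextrin in saline via carotid artery cannula. Serial 20 µl blood draws from 2.5 to 600 min, plus 24 h; n = 5. Plasma is methanol-precipitated (acetaminophen IS) and run on negative-ESI LC-MS/MS. Noncompartmental analysis: linear trapezoidal AUC, Cl = Dose/AUC0-inf, Vss = Cl×MRT, t1/2 = 0.693/k.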

[16] = AUC (0 to t) in C57BL/6 mouse at 15 mg/kg administered intraarterially by LC-MS/MS analysis; set-up: dose 15 mg/kg, route intra-arterial; details: plasma; method in brief: as §3
[17] = Tmax in C57BL/6 mouse at 15 mg/kg administered intraarterially by LC-MS/MS analysis; set-up: dose 15 mg/kg, route intra-arterial; details: in vivo; method in brief: as §3
[18] = Clearance in C57BL/6 mouse at 15 mg/kg administered intraarterially by LC-MS/MS analysis; set-up: dose 15 mg/kg, route intra-arterial; details: in vivo; method in brief: as §3
[19] = Cmax in C57BL/6 mouse at 15 mg/kg administered intraarterially by LC-MS/MS analysis; set-up: dose 15 mg/kg, route intra-arterial; details: in vivo; method in brief: as §3
[20] = AUC (0 to infinity) in C57BL/6 mouse at 15 mg/kg administered intraarterially by LC-MS/MS analysis; set-up: time infinity, dose 15 mg/kg, route intra-arterial; details: plasma; method in brief: as §3
[21] = Volume of distribution at steady state in C57BL/6 mouse at 15 mg/kg administered intraarterially by LC-MS/MS analysis; set-up: dose 15 mg/kg, route intra-arterial; details: in vivo, read-out: Vdss; method in brief: as §3

Structure (SMILES): O=C(O)[C@H]1O[C@@H](Oc2cc(O)cc(/C=C/c3ccc(O)cc3)c2)[C@H](O)[C@@H](O)[C@@H]1O
- half-life [1]: 4.54 h
- Cmax [2]: 27.8 µM
- Tmax [3]: 2.5 min
- AUC(0-inf) [4]: 11.8 µM·h
- AUC(0-t) [5]: 10.8 µM·h
- Vd [6]: 4.55 L/kg
- clearance [7]: 13.8 mL/min/kg

Structure (SMILES): O=S(=O)(O)Oc1cc(O)cc(/C=C/c2ccc(O)cc2)c1
- Tmax [8]: 2.5 min
- AUC(0-inf) [9]: 4.26 µM·h
- AUC(0-t) [10]: 4.05 µM·h
- Vd [11]: 6.37 L/kg
- clearance [12]: 76.3 mL/min/kg
- half-life [13]: 2.13 h
- Cmax [14]: 14.8 µM

Structure (SMILES): Oc1ccc(/C=C/c2cc(O)cc(O)c2)cc1 [RESVERATROL]
- half-life [15]: 3.18 h
- AUC(0-t) [16]: 8.5 µM·h
- Tmax [17]: 2.5 min
- clearance [18]: 119 mL/min/kg
- Cmax [19]: 15.3 µM
- AUC(0-inf) [20]: 9.85 µM·h
- Vd [21]: 37.6 L/kg
